A word on the bioavailability: it is the share of a dose that reaches the circulation, judged against a reference dose that is usually intravenous. A word on the inhibition in vivo: it is the share of the control response that was lost under treatment. Usually IC50 stands for the concentration that inhibits the measured activity by half. A word on the clearance: it is the volume of plasma or blood freed of the substance per unit of time. A word on the MRT: it is a mean duration of stay, worked out from the concentration-time curve. The EC50 is the concentration giving half of the maximal effect. One may read the EC90 as the point of the concentration-response curve where the effect stands at 90%.

Data set [1] can be described thus: Terminal half life in cynomolgus monkey at 1 mg/kg, iv measured over 24 hrs by LC/MS/MS analysis. The data set is classed as ADME, organism-based, Macaca fascicularis. Conditions: in vivo, read-out: beta t1/2 (converted). In a few lines: (§1)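 Single intravenous dose of 1 mg/kg. Vehicles: rats and dogs 5% ethanol/55% PEG 400/40% water; cynomolgus monkeys 5% ethanol/22% PEG 400/73% water; rhesus monkeys 5% ethanol/25% PEG 400/70% water. Plasma concentration–time data gave Vss and iv half-life. Reported as mean ± SD, n = 3.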

Data set [2] is described as follows: Chemical stability of the compound at pH 2 phosphate buffer assessed as time required for 50% hydrolytic degradation at 100 ug/ml and 40 degreeC by UPLC-UV analysis. It counts as physicochemical. Conditions: dose 100 µg/ml, read-out: Time (converted). In a few lines: (§2)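 Compound diluted from acetonitrile or DMSO stock to 100 μg/mL final in 50 mM phosphate buffer, pH 2 (or pH 7), ionic strength 0.15 M NaCl, 40 °C in autosampler. Timed injections analysed by reverse-phase UPLC-UV (220 nm); pseudo-first-order kobs from ln c vs time; t50 and t90 calculated.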

A short description of data set [3]: Oral bioavailability in rat at 5 mg/kg. It counts as ADME, organism-based. Conditions: in vivo.
Data set [4] in a line: Volume of distribution at steady state in cynomolgus monkey at 1 mg/kg, iv measured over 24 hrs by LC/MS/MS analysis. The data set is classed as ADME, organism-based, Macaca fascicularis. Conditions: in vivo, read-out: Vdss. In a few lines: as §1
Data set [5] in a line: In vivo inhibition of PI3Kdelta in Lewis rat model of Freund's incomplete adjuvant-induced arthritis at 1 mg/kg, po bid administered for 7 days at 12 hrs interval starting from day 10 to day 16 post-immunization relative to control. The data set is classed as functional. Conditions: 168 h, time 7 day. In a few lines:
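CIA Lewis rats dosed orally twice daily for 7 days at 0.3, 1 or 3 mg/kg; blood/plasma drug levels taken on day 7, 12 h after final dose, and related to PI3Kδ inhibition at trough.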

The target in data set [6] is PI3-kinase p110-alpha/p85-alpha (Homo sapiens, UniProt P42336). Put plainly: Inhibition of human full length PI3K p110alpha/p85alpha using […] as substrate measured after 30 mins by TR-FRET assay. The data set is classed as protein-complex assay.
PI3-kinase p110-alpha/p85-alpha, sequence (P27986 whole entry): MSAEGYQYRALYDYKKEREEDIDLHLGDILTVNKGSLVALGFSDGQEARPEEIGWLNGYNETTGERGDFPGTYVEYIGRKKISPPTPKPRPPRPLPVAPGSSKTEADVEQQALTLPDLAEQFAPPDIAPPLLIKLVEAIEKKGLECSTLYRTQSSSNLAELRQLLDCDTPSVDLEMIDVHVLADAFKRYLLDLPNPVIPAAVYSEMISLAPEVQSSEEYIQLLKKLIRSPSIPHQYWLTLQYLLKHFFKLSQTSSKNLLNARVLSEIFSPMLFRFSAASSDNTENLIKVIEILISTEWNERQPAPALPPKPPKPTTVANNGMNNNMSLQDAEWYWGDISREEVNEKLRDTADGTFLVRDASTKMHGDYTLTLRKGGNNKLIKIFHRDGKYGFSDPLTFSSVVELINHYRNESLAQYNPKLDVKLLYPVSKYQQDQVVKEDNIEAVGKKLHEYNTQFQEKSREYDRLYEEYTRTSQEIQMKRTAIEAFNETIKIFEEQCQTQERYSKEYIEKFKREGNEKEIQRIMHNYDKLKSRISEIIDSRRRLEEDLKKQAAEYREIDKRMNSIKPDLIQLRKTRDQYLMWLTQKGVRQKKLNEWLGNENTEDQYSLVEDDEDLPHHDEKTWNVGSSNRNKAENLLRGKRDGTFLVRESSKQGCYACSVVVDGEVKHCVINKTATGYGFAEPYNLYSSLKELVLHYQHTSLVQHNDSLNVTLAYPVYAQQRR
PI3-kinase p110-alpha/p85-alpha, sequence (P42336 whole entry): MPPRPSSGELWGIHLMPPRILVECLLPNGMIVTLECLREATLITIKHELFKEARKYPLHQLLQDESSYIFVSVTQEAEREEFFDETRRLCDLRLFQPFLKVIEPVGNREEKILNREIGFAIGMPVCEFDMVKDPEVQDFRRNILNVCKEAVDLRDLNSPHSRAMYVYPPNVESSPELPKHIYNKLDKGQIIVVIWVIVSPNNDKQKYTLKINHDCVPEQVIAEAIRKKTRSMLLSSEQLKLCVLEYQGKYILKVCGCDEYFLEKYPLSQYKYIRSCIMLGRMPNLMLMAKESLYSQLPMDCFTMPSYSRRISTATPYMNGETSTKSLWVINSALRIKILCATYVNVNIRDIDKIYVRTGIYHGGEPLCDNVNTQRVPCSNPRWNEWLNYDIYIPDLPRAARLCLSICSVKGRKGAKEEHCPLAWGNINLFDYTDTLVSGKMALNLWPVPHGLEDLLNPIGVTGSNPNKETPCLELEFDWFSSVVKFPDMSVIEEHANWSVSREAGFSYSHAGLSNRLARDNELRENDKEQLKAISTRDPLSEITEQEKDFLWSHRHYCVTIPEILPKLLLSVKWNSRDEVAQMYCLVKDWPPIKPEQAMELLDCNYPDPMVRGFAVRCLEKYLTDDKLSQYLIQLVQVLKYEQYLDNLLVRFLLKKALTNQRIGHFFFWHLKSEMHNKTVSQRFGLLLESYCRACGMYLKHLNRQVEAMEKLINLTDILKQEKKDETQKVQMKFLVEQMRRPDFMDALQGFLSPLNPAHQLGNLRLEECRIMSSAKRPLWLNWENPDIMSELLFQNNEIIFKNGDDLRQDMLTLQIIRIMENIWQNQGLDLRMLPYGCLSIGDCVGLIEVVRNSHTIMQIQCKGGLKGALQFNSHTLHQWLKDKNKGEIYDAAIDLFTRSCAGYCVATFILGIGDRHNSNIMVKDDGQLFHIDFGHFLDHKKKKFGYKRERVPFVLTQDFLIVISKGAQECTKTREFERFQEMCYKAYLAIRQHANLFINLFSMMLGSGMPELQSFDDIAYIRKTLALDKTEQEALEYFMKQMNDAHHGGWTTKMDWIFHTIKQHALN
Data set [7] is described as follows: Chemical stability of the compound at pH 2 phosphate buffer assessed as time required for 90% hydrolytic degradation at 100 ug/ml and 40 degreeC by UPLC-UV analysis. The data set is classed as physicochemical. Conditions: in the assay text read “10% hydrolytic degradation” for “90% hydrolytic degradation”, dose 100 µg/ml. A digest of the protocol:
as §2

Data set [8] is described as follows: Volume of distribution at steady state in rat at 1 mg/kg, iv. The data set is classed as ADME, organism-based. Conditions: in vivo, read-out: Vdss. A digest of the protocol:
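Rats and dog received 1 mg/kg intravenously, formulated in 12% w/v Captisol in water. Volume of distribution was taken at steady state from the iv plasma profile. Three animals per dosing route.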

Data set [9] in a line: Clearance in rat at 1 mg/kg, iv. It counts as ADME, organism-based. Conditions: in vivo.
The nature of data set [10]: MRT in cynomolgus monkey at 1 mg/kg, iv measured over 24 hrs by LC/MS/MS analysis. Conditions: in vivo. The data set is classed as ADME, organism-based, Macaca fascicularis. In a few lines:
(§3)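 Intravenous 1 mg/kg and oral 5 mg/kg doses. Vehicle: 5% ethanol/55% PEG 400/40% water for rats and dogs; 5% ethanol/22% PEG 400/73% water for cynomolgus; 5% ethanol/25% PEG 400/70% water for rhesus. Half-life and MRT from iv; mean ± SD, n = 3 per route.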

A short description of data set [11]: Clearance in Beagle dog at 1 mg/kg, iv measured over 24 hrs by LC/MS/MS analysis. The data set is classed as ADME, organism-based, Canis lupus familiaris. Conditions: in vivo. In a few lines: as §3
A short description of data set [12]: Inhibition of PI3Kdelta in rat whole blood assessed as reduction in anti-IgD induced B-cell activation by measuring decrease in CD86 surface expression by flow cytometry analysis. A general note: In flow cytometry, cells or beads pass a laser one at a time.
The species named for data set [13] is Rattus norvegicus. The data set is described as above.
Data set [14] deals with T1, Phosphatidylinositol 4,5-bisphosphate 3-kinase catalytic subunit delta isoform (Homo sapiens) (UniProt O00329).
T1 sequence (whole entry): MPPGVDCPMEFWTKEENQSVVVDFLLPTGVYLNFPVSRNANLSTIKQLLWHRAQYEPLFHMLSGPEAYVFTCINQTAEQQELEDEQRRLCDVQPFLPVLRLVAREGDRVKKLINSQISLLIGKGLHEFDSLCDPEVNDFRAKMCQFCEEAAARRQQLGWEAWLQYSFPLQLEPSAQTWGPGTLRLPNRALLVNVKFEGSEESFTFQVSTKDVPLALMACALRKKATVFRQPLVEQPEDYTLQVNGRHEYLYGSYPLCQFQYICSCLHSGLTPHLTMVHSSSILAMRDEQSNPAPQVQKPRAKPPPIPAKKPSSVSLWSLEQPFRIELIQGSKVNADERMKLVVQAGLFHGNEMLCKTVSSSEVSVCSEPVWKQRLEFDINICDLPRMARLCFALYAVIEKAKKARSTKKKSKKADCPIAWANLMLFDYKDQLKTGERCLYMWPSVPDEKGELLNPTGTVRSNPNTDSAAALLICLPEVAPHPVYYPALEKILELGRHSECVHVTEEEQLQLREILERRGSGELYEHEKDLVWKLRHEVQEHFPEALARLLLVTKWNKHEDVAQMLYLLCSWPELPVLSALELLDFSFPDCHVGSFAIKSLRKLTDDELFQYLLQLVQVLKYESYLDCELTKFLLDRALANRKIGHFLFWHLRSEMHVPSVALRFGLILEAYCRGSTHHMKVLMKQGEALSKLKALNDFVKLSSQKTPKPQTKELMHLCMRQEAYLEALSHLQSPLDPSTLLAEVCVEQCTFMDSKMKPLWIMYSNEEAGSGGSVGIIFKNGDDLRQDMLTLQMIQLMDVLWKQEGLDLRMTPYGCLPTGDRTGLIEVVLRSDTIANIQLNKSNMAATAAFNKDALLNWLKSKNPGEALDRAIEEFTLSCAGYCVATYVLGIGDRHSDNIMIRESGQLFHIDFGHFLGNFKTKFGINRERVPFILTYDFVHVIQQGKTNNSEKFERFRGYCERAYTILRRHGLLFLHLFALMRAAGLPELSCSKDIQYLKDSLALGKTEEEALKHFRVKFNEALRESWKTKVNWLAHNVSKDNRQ
Conditions: Blood, time 7.0 day.

Data set [15] can be described thus: Plasma concentration in Lewis rat at 1 to 5 mg/kg, po measured at 12 hrs. The data set is classed as ADME, organism-based. Conditions: dose 1-5 mg/kg. In a few lines:
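Female Lewis rats given a single oral dose of 1 or 5 mg/kg; plasma concentration–time profiles determined; mean ± SD, n = 3.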

The target of data set [16] is Phosphatidylinositol 4,5-bisphosphate 3-kinase catalytic subunit gamma isoform (Homo sapiens, UniProt P48736). Put plainly: Inhibition of PI3K p110gamma in human basophil assessed as reduction in fMLP-induced basophil activation in presence of 25% serum by flow cytometry analysis. It counts as tissue-based. In a few lines:
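Basophil activation via fMLP (p110γ) in 25% serum or in isolated WBCs in low serum, with increasing compound concentrations. Anti-CD63-FITC/anti-CCR3-PE staining; ≥150 (25% serum) or ≥75 (low serum) CCR3-high basophils gated; % CD63-positive normalized to 0.3% DMSO vehicle; concentration corrected for reagent dilution.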

Phosphatidylinositol 4,5-bisphosphate 3-kinase catalytic subunit gamma isoform, sequence (P48736 whole entry, canonical isoform): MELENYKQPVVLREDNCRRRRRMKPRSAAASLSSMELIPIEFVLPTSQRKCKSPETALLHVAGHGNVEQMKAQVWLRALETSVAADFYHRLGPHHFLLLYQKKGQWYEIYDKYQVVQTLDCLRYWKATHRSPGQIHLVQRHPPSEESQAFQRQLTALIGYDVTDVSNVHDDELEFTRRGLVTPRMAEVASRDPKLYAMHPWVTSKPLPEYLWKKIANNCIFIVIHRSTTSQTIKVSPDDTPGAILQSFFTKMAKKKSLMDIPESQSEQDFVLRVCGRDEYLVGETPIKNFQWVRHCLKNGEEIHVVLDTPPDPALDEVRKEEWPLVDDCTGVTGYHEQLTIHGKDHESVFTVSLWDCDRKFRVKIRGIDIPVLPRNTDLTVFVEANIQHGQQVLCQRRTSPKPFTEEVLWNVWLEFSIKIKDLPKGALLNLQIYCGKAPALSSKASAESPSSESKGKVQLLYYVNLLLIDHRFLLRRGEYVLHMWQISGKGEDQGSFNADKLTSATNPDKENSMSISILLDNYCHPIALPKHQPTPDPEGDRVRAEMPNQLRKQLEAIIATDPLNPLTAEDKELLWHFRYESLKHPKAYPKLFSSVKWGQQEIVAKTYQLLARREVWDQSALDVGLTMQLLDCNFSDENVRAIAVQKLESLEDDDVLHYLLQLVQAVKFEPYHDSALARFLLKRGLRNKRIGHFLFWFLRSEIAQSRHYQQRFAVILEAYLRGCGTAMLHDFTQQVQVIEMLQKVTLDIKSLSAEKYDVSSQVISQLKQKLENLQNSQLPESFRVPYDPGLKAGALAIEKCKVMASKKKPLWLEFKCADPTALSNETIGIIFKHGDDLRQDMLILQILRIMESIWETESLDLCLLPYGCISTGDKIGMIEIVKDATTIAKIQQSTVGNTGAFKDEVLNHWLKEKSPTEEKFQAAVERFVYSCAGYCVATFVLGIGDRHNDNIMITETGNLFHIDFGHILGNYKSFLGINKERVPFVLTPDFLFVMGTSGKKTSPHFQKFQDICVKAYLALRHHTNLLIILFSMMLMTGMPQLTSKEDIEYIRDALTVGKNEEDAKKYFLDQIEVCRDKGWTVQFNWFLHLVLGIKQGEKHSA

`N#Cc1c(N)nc(N)nc1N[C@H](c1nc2c(F)ccc(Cl)c2c(=O)n1-c1cccnc1)C1CC1` [GS-9901]: the half-life in [1] is 2.89 h. For the same molecule, the half-life at 100 ug/ml in data set [2] was 20 h. Further, the bioavailability in [3] was found to be 57%. Besides, the Vd in [4] came out at 1.21 L/kg; in [8], 0.83 L/kg. For the same molecule, the inhibition in vivo at 1 mg/kg in data set [5] is 80%. This molecule also yielded an IC50 in data set [6] of 750 nM. Further, the Time in data set [7] was 3.1 h. Further, the values for the clearance in [9] and in [11] were 7.17 mL/min/kg and 9 mL/min/kg, respectively. In addition, in data set [10], the MRT stood at 3.05 h. Besides, the figures for the EC50 in [12] and in data set [16] were 1.6 nM and 581 nM, respectively. Besides, the EC90 in data set [13] was found to be 31.5 nM; in data set [14], 21 nM. Moreover, in data set [15], the concentration at 12 h was greater than 32 nM.

The record behind these values is ChEMBL document CHEMBL4765230, “Discovery of Orally Efficacious Phosphoinositide 3-Kinase δ Inhibitors with Improved Metabolic Stability” (J Med Chem, 2016).
